Assay results taken from ChEMBL document CHEMBL1268917, “Synthesis and biological evaluation of radio-iodinated benzimidazoles as SPECT imaging agents for NR2B subtype of NMDA receptor” (Bioorg Med Chem, 2010).

Columns and labels:
[1] = tested on: Blood; experiment: Biodistribution in ddY mouse blood assessed per gram of tissue at 14.8 kBq, iv after 30 mins; format: ADME, organism-based; conditions: in vivo, 0.5 h
In short: (§1)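 Killed at set times after injection; organs and blood removed, weighed, gamma counted. Data as % injected dose per gram tissue, mean SD, n = 5–6.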

[2] = tested on: Spleen; experiment: Biodistribution in ddY mouse spleen assessed per gram of tissue at 14.8 kBq, iv after 0.5 mins; format: ADME, organism-based; conditions: in vivo
In short: (§2)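 Radioiodinated tracer (14.8 kBq) injected via tail vein into male ddY mice (6 weeks, 30–35 g). Organs removed at set times after injection, weighed and gamma-counted; uptake expressed as % injected dose per gram tissue, mean ± SD, n = 5–6.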

[3] = tested on: Spleen; experiment: Biodistribution in ddY mouse spleen assessed per gram of tissue at 14.8 kBq, iv after 60 mins; format: ADME, organism-based; conditions: in vivo, 1 h; in short: as §2
[4] = tested on: Pancreas; experiment: Biodistribution in ddY mouse pancreas assessed per gram of tissue at 14.8 kBq, iv after 0.5 mins; format: ADME, organism-based; conditions: in vivo; in short: as §2
[5] = tested on: Intestine; experiment: Biodistribution in ddY mouse intestine assessed per gram of tissue at 14.8 kBq, iv after 5 mins; format: ADME, organism-based; conditions: in vivo; in short: as §1
[6] = tested on: Spleen; experiment: Biodistribution in ddY mouse spleen assessed per gram of tissue at 14.8 kBq, iv after 360 mins; format: ADME, organism-based; conditions: in vivo, 6 h; in short: as §2
[7] = tested on: Kidney; experiment: Biodistribution in ddY mouse kidney assessed per gram of tissue at 14.8 kBq, iv after 5 mins; format: ADME, organism-based; conditions: in vivo; in short: as §1
[8] = tested on: Pancreas; experiment: Biodistribution in ddY mouse pancreas assessed per gram of tissue at 14.8 kBq, iv after 360 mins; format: ADME, organism-based; conditions: in vivo, 6 h; in short: as §2
[9] = tested on: Kidney; experiment: Biodistribution in ddY mouse kidney assessed per gram of tissue at 14.8 kBq, iv after 60 mins; format: ADME, organism-based; conditions: in vivo, 1 h; in short: as §1
[10] = tested on: Blood; experiment: Biodistribution in ddY mouse blood assessed per gram of tissue at 14.8 kBq, iv after 360 mins; format: ADME, organism-based; conditions: in vivo, 6 h; in short: as §1
[11] = tested on: Liver; experiment: Biodistribution in ddY mouse liver assessed per gram of tissue at 14.8 kBq, iv after 30 mins; format: ADME, organism-based; conditions: in vivo, 0.5 h; in short: as §1
[12] = tested on: Blood; experiment: Biodistribution in ddY mouse blood assessed per gram of tissue at 14.8 kBq, iv after 5 mins; format: ADME, organism-based; conditions: in vivo; in short: as §1
[13] = tested on: Stomach; experiment: Biodistribution in ddY mouse stomach assessed per gram of tissue at 14.8 kBq, iv after 5 mins; format: ADME, organism-based; conditions: in vivo; in short: as §2
[14] = tested on: Brain; experiment: Biodistribution in ddY mouse brain assessed per gram of tissue at 14.8 kBq, iv after 5 mins; format: ADME, organism-based; conditions: in vivo; in short: as §1
[15] = tested on: Heart; experiment: Biodistribution in ddY mouse heart assessed per gram of tissue at 14.8 kBq, iv after 360 mins; format: ADME, organism-based; conditions: in vivo, 6 h; in short: as §1
[16] = tested on: Pancreas; experiment: Biodistribution in ddY mouse pancreas assessed per gram of tissue at 14.8 kBq, iv after 30 mins; format: ADME, organism-based; conditions: in vivo, 0.5 h; in short: as §2
[17] = tested on: Lung; experiment: Biodistribution in ddY mouse lung assessed per gram of tissue at 14.8 kBq, iv after 5 mins; format: ADME, organism-based; conditions: in vivo; in short: as §2
[18] = tested on: Blood; experiment: Biodistribution in ddY mouse blood assessed per gram of tissue at 14.8 kBq, iv after 0.5 mins; format: ADME, organism-based; conditions: in vivo; in short: as §1
[19] = tested on: Brain; experiment: Biodistribution in ddY mouse brain assessed per gram of tissue at 14.8 kBq, iv after 180 mins; format: ADME, organism-based; conditions: in vivo, 3 h; in short: as §1
[20] = tested on: Stomach; experiment: Biodistribution in ddY mouse stomach assessed per gram of tissue at 14.8 kBq, iv after 0.5 mins; format: ADME, organism-based; conditions: in vivo; in short: as §2
[21] = tested on: Blood; experiment: Biodistribution in ddY mouse blood assessed per gram of tissue at 14.8 kBq, iv after 60 mins; format: ADME, organism-based; conditions: in vivo, 1 h; in short: as §1
[22] = tested on: Kidney; experiment: Biodistribution in ddY mouse kidney assessed per gram of tissue at 14.8 kBq, iv after 360 mins; format: ADME, organism-based; conditions: in vivo, 6 h; in short: as §1
[23] = tested on: Pancreas; experiment: Biodistribution in ddY mouse pancreas assessed per gram of tissue at 14.8 kBq, iv after 180 mins; format: ADME, organism-based; conditions: in vivo, 3 h; in short: as §2
[24] = tested on: Pancreas; experiment: Biodistribution in ddY mouse pancreas assessed per gram of tissue at 14.8 kBq, iv after 60 mins; format: ADME, organism-based; conditions: in vivo, 1 h; in short: as §2
[25] = tested on: Kidney; experiment: Biodistribution in ddY mouse kidney assessed per gram of tissue at 14.8 kBq, iv after 30 mins; format: ADME, organism-based; conditions: in vivo, 0.5 h; in short: as §1
[26] = tested on: Brain; experiment: Biodistribution in ddY mouse brain assessed per gram of tissue at 148 kBq, iv after 180 mins in presence of 200 mg/kg, iv of probenecid administered 30 mins before compound challenge (reference value: 0.44 +/- 0.06 %); conditions: in vivo, 3 h

Drug uptake [1]: 0.67 % ID/g
Drug uptake [2]: 0.5 % ID/g
Drug uptake [3]: 4.65 % ID/g
Drug uptake [4]: 0.49 % ID/g
Drug uptake [5]: 1.83 % ID/g
Drug uptake [6]: 3.79 % ID/g
Drug uptake [7]: 12.2 % ID/g
Drug uptake [8]: 8.76 % ID/g
Drug uptake [9]: 10.34 % ID/g
Drug uptake [10]: 0.28 % ID/g
Drug uptake [11]: 28.99 % ID/g
Drug uptake [12]: 1.15 % ID/g
Drug uptake [13]: 1.93 % ID/g
Drug uptake [14]: 0.42 % ID/g
Drug uptake [15]: 1.58 % ID/g
Drug uptake [16]: 6.1 % ID/g
Drug uptake [17]: 14.48 % ID/g
Drug uptake [18]: 3.22 % ID/g
Drug uptake [19]: 0.56 % ID/g
Drug uptake [20]: 0.72 % ID/g
Drug uptake [21]: 0.75 % ID/g
Drug uptake [22]: 5.46 % ID/g
Drug uptake [23]: 6.53 % ID/g
Drug uptake [24]: 6.35 % ID/g
Drug uptake [25]: 11.2 % ID/g
Drug uptake [26]: 0.57 % ID/g
Structure (SMILES): Oc1ccc2nc(CN3CCC(Cc4ccc([125I])cc4)CC3)[nH]c2c1
